Laboratory results from ChEMBL document CHEMBL5380775, “Visible-Light-Controlled Histone Deacetylase Inhibitors for Targeted Cancer Therapy” (J Med Chem, 2023).
Active and inactive are the calls of the source. The rule behind the calls is not given here.

How the values were obtained:
[1] = Stability of compound in DMSO assessed as half life at 25 to 50 uM in presence of illumination with 380 to 550 nm light; assay type: physicochemical; conditions: dose 25-50 µM
Procedure, shortened: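 Solutions of 25–50 μM in DMSO illuminated 2 min at the cis-forming wavelength. Absorbance then followed at fixed intervals in the dark at room temperature, at the wavelength of largest isomer difference. Half-life from an exponential-decay fit.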

Histone deacetylase 1 [2] = molecular target: T1, Histone deacetylase 1 (Homo sapiens, UniProt Q13547); assay: Inhibition of human recombinant HDAC1 using Boc-Lys(Ac)-AMC as substrate incubated for 1 hrs in presence of illumination with 420 nm light by fluorescence based assay
Histone deacetylase 1 [3] = molecular target: T1, Histone deacetylase 1; assay: Inhibition of human recombinant HDAC1 using Boc-Lys(Ac)-AMC as substrate at 0.003 to 10 uM incubated for 1 hrs in dark by fluorescence based assay; conditions: dose 0.003-10 µM
Procedure, shortened: (§1)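 Recombinant human HDAC1 at 8 ng/well with Boc-Lys(Ac)-AMC 15 μM in Tris buffer pH 8 with 0.1 mg/mL BSA. Compound 10 μM to 3 nM, 1 h at room temperature. Dark: stocks heated to 60 or 80 °C. Light: stocks preilluminated 3 min, then continuous 550 nm at 6 mW/cm². […] Fluorescence ex 380/em 460 nm, blank-subtracted.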

HeLa [4] = assay: Anticancer activity against human HeLa cells assessed as inhibition of cell growth incubated for 48 hrs in dark by MTS assay; assay type: functional, cell-based
Procedure, shortened: (§2)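 HeLa cells in DMEM with 10% FBS, seeded at 5 × 10³ cells/well 24 h before treatment. Dark stocks heated to 60 or 80 °C. Light stocks preilluminated 3 min at 380 nm (11 mW/cm²). Stocks diluted in DMEM to 20× final, final DMSO 0.5%. Exposure 24 or 48 h. MTS read 2 h at 37 °C, absorbance 490 nm; % of nontreated cells.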

HeLa [5] = assay: Anticancer activity against human HeLa cells assessed as inhibition of cell growth incubated for 48 hrs in presence of illumination with 380 nm light by MTS assay; assay type: functional, cell-based; procedure, shortened: as §2
HT-29 [6] = assay: Cytotoxicity against human HT-29 cells assessed as reduction in cell viability at 50 uM incubated for 48 hrs in presence of illumination with 550 nm light by MTS assay; assay type: functional, cell-based
Procedure, shortened: (§3)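 HT29 and MCF7 cells in DMEM with 10% FBS, seeded at 1 × 10⁴ cells/well; compound added 24 h later. Dark stocks heated to 60 or 80 °C; light stocks preilluminated 3 min at 380 or 550 nm. Tested at 50 μM, final DMSO 0.5%, for 48 h. MTS read 2 h at 37 °C, absorbance 490 nm; viability as % of nontreated cells.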

KG-1 [7] = assay: Cytotoxicity against human KG-1 cells assessed as reduction in cell viability at 50 uM incubated for 48 hrs in dark condition by celltiter glo assay; assay type: functional, cell-based
Procedure, shortened: (§4)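 KG1 suspension cells grown in IMDM with 20% FBS, 1 × 10⁴ cells/well. Dark stocks heated to 60 or 80 °C; light stocks preilluminated 3 min at 380 or 550 nm. Exposure 50 μM for 48 h. CellTiter-Glo added, 10 min at room temperature, luminescence read; % of nontreated cells.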

KG-1 [8] = assay: Cytotoxicity against human KG-1 cells assessed as reduction in cell viability at 50 uM incubated for 48 hrs in presence of illumination with 380 nm light by celltiter glo assay; assay type: functional, cell-based; procedure, shortened: as §4
KG-1 [9] = assay: Cytotoxicity against human KG-1 cells assessed as reduction in cell viability at 50 uM incubated for 48 hrs in presence of illumination with 550 nm light by celltiter glo assay; assay type: functional, cell-based; procedure, shortened: as §4
HT-29 [10] = assay: Cytotoxicity against human HT-29 cells assessed as reduction in cell viability at 50 uM incubated for 48 hrs in dark condition by MTS assay; assay type: functional, cell-based; procedure, shortened: as §3
HT-29 [11] = assay: Cytotoxicity against human HT-29 cells assessed as reduction in cell viability at 50 uM incubated for 48 hrs in presence of illumination with 380 nm light by MTS assay; assay type: functional, cell-based; procedure, shortened: as §3
[12] = Stability of the compound assessed as half life in DMEM by HPLC analysis; assay type: physicochemical
Procedure, shortened: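 10 mM DMSO stock illuminated 2 min (LED array plate at maximum power, e.g. 380 nm at 11 mW/cm²), then diluted to 10 μM in DMEM with 0.1% DMSO. Kept at 37 °C in an incubator in the dark; samples taken at fixed intervals and analysed by HPLC. Cis thermal half-life obtained by fitting the decay to an exponential function.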

MCF7 [13] = assay: Cytotoxicity against human MCF7 cells assessed as reduction in cell viability at 50 uM incubated for 48 hrs in presence of illumination with 380 nm light by MTS assay; assay type: functional, cell-based; procedure, shortened: as §3
[14] = molecular target: Histone deacetylase (Homo sapiens) (UniProt Q13547+O15379+Q9UBN7+Q92769+Q9UQL6+Q8WUI4+Q9BY41+Q96DB2+P56524+Q9UKV0+Q969S8); assay: Inhibition of HDAC in human HeLa cells at 50 uM incubated for 3 hrs by fluorescence based analysis; assay type: cell-based
Procedure, shortened: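 Live-cell HDAC assay: HeLa in DMEM/10% FBS, 15 × 10³ cells/well, seeded 24 h before. Compound added at 50 μM final, either heat-relaxed to trans (60 or 80 °C, dark) or LED-illuminated 3 min. Boc-Lys(Ac)-AMC substrate at 100 μM final, 3 h at 37 °C. […] Fluorescence ex 380/em 460 nm. Activity as % of untreated cells after no-substrate blank subtraction.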

MCF7 [15] = assay: Cytotoxicity against human MCF7 cells assessed as reduction in cell viability at 50 uM incubated for 48 hrs in presence of illumination with 550 nm light by MTS assay; assay type: functional, cell-based; procedure, shortened: as §3
MCF7 [16] = assay: Cytotoxicity against human MCF7 cells assessed as reduction in cell viability at 50 uM incubated for 48 hrs in dark condition by MTS assay; assay type: functional, cell-based; procedure, shortened: as §3
[17] = Stability of the compound assessed as half life in buffer; assay type: physicochemical
Histone deacetylase 1 [18] = molecular target: T1, Histone deacetylase 1; assay: Inhibition of human recombinant HDAC1 using Boc-Lys(Ac)-AMC as substrate incubated for 1 hrs in dark by fluorescence based assay
Histone deacetylase 1 [19] = molecular target: T1, Histone deacetylase 1; assay: Inhibition of human recombinant HDAC1 using Boc-Lys(Ac)-AMC as substrate at 0.003 to 10 uM incubated for 1 hrs in presence of illumination with 550 nm light by fluorescence based assay; conditions: dose 0.003-10 µM; procedure, shortened: as §1
Histone deacetylase 1 [20] = molecular target: T1, Histone deacetylase 1; assay: Inhibition of human recombinant HDAC1 using Boc-Lys(Ac)-AMC as substrate incubated for 1 hrs in presence of illumination with 550 nm light by fluorescence based assay
Histone deacetylase 1 [21] = molecular target: T1, Histone deacetylase 1; assay: Inhibition of human recombinant HDAC1 using Boc-Lys(Ac)-AMC as substrate incubated for 1 hrs in presence of illumination with 380 nm light by fluorescence based assay
HeLa [22] = assay: Anticancer activity against human HeLa cells assessed as reduction in cell viability upto 100 uM incubated for 48 hrs in dark by MTS assay; assay type: functional, cell-based; procedure, shortened: as §2
HeLa [23] = assay: Anticancer activity against human HeLa cells assessed as inhibition of cell growth incubated for 24 hrs in dark condition by MTS assay; assay type: functional, cell-based; procedure, shortened: as §2
[24] = in the assay text read “380 nm light” for “550 nm light”

T1 sequence (Q13547 whole entry): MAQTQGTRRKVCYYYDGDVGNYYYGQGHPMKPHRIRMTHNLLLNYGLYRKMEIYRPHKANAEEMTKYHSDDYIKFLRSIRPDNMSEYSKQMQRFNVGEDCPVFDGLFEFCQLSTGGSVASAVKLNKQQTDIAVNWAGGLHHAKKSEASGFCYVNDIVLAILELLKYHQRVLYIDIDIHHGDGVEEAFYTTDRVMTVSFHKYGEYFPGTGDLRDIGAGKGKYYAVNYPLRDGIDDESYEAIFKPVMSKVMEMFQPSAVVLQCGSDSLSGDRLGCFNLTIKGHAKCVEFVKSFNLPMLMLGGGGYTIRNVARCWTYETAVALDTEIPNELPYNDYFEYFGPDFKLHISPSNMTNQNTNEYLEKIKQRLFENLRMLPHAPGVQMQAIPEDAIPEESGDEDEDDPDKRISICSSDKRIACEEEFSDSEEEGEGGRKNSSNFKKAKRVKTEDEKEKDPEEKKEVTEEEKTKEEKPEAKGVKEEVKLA

In the case of CN(C)c1cc(F)c(/N=N/c2c(F)cc(/C=C/C(=O)Nc3ccccc3N)cc2F)c(F)c1, the half-life at up to 50 µM [1] is reported as 5.4 h, the IC50 (Histone deacetylase 1 [2]) is reported as 1200 nM and the inhibition (Histone deacetylase 1 [3]) is reported as “inactive”.
In the case of COc1ccc(/N=N/c2ccc(CCC(=O)Nc3ccccc3N)cc2)cc1, the inhibition (HeLa [4]) is reported as “inactive”, the half-life at up to 50 µM [1] is reported as 20.1 h and the Activity (HeLa [5]) is reported as “inactive”.
For COc1cc(Cl)c(/N=N/c2c(Cl)cc(/C=C/C(=O)Nc3ccccc3N)cc2Cl)c(Cl)c1, the half-life at up to 50 µM [1] was 13.8 h and the inhibition (Histone deacetylase 1 [3]) was “inactive”.
COc1cc(F)c(/N=N/c2c(F)cc(/C=C/C(=O)NO)cc2F)c(F)c1 showed a half-life at up to 50 µM [1] of 218 h.
For COc1cc(F)c(/N=N/c2c(F)cc(C(=O)Nc3ccccc3N)cc2F)c(F)c1, the Activity (HT-29 [6]) was “Active”, the Activity (KG-1 [7]) was “inactive” and the Activity (KG-1 [8]) was “Active”. The half-life at up to 50 µM [1] was 1010 h, the Activity (KG-1 [9]) was “Active” and the Activity (HT-29 [10]) was “inactive”. For the same compound, the Activity (HT-29 [11]) was “Active”, the half-life [12] was 113 h and the Activity (MCF7 [13]) was “Active”. The inhibition [14] was “Active”, the Activity (MCF7 [15]) was “Active” and the Activity (MCF7 [16]) was “inactive”.
In the case of COc1cc(F)c(/N=N/c2c(F)cc(/C=C/C(=O)Nc3ccccc3N)cc2F)c(F)c1, the inhibition (HeLa [4]) is reported as “inactive”, the Activity (HT-29 [6]) is reported as “Active” and the Activity (KG-1 [7]) is reported as “inactive”. For the same compound, the Activity (KG-1 [8]) was “Active”, the half-life at up to 50 µM [1] was 223 h and the Activity (KG-1 [9]) was “Active”. The Activity (HT-29 [10]) was “inactive”, the Activity (HT-29 [11]) was “Active” and the Activity (MCF7 [13]) was “Active”. For the same compound, the inhibition [14] was “Active”, the Activity (MCF7 [15]) was “Active” and the Activity (MCF7 [16]) was “inactive”.
Compound COc1ccc(/N=N/c2ccc(/C=C/C(=O)NO)cc2)cc1 has a half-life at up to 50 µM [1] of 2.7 h and a half-life [17] of 2.7 h.
With COc1cc(Cl)c(/N=N/c2c(Cl)cc(C(=O)Nc3ccccc3N)cc2Cl)c(Cl)c1 the inhibition (Histone deacetylase 1 [18]) was “inactive”, the half-life at up to 50 µM [1] was 8.3 h and the inhibition (Histone deacetylase 1 [19]) was “inactive”. For the same compound, the inhibition (Histone deacetylase 1 [20]) was “inactive” and the inhibition (Histone deacetylase 1 [3]) was “inactive”.
With COc1cc(F)c(/N=N/c2c(F)cc(/C=C/C(=O)Nc3ccccc3N)cc2Cl)c(Cl)c1 the inhibition (HeLa [4]) was “inactive”, the Activity (HT-29 [6]) was “Active” and the Activity (KG-1 [7]) was “inactive”. For the same compound, the Activity (KG-1 [8]) was “Active”, the half-life at up to 50 µM [1] was 178 h and the Activity (KG-1 [9]) was “Active”. The Activity (HT-29 [10]) was “inactive”, the Activity (HT-29 [11]) was “Active” and the Activity (MCF7 [13]) was “Active”. The inhibition [14] was “Active”, the Activity (MCF7 [15]) was “Active” and the Activity (MCF7 [16]) was “inactive”.
Work on CN(C)c1ccc(/N=N/c2ccc(C(=O)Nc3ccccc3N)cc2)cc1 yielded a half-life at up to 50 µM [1] of 0.0717 h.
In the case of COc1ccc(/N=N/c2ccc(/C=C/C(=O)Nc3ccccc3N)cc2F)c(F)c1, the inhibition (HeLa [4]) is reported as “inactive”, the half-life at up to 50 µM [1] is reported as 9.9 h and the inhibition (HeLa [5]) is reported as “inactive”. The IC50 (Histone deacetylase 1 [21]) was 460 nM.
In the case of COc1ccc(/N=N/c2ccc(/C=C/C(=O)Nc3cc(-c4cccs4)ccc3N)cc2)cc1, the Activity (HT-29 [6]; [24]) is reported as “Active”, the Activity (KG-1 [7]) is reported as “inactive” and the Activity (KG-1 [8]) is reported as “Active”. For the same compound, the half-life at up to 50 µM [1] was 4.5 h, the Activity (KG-1 [9]) was “Active” and the Activity (HeLa [22]) was “inactive”. For the same compound, the inhibition (HeLa [23]) was “inactive”, the Activity (HT-29 [10]) was “inactive” and the Activity (HT-29 [11]) was “Active”. The Activity (MCF7 [13]) was “Active”, the inhibition [14] was “Active” and the Activity (MCF7 [15]) was “Active”. The Activity (MCF7 [16]) was “inactive”.
In the case of COc1ccc(/N=N/c2ccc(/C=C/C(=O)Nc3ccccc3N)cc2Cl)c(Cl)c1, the inhibition (HeLa [4]) is reported as “inactive”, the half-life at up to 50 µM [1] is reported as 4.3 h and the inhibition (HeLa [5]) is reported as “inactive”.
With COc1ccc(/N=N/c2ccc(C(=O)NO)cc2)cc1 the half-life at up to 50 µM [1] was 18.7 h.
In the case of COc1ccc(/N=N/c2ccc(/C=C/C(=O)Nc3ccccc3N)cc2)cc1, the Activity (HT-29 [6]; [24]) is reported as “Active”, the Activity (KG-1 [7]) is reported as “inactive” and the Activity (KG-1 [8]) is reported as “Active”. The half-life at up to 50 µM [1] was 3.1 h, the Activity (KG-1 [9]) was “Active” and the Activity (HeLa [22]) was “inactive”. The Activity (HT-29 [10]) was “inactive”, the Activity (HT-29 [11]) was “Active” and the half-life [12] was 0.667 h. For the same compound, the Activity (MCF7 [13]) was “Active”, the inhibition [14] was “Active” and the Activity (MCF7 [15]) was “Active”. The Activity (MCF7 [16]) was “inactive”.
Compound CN(C)c1cc(Cl)c(/N=N/c2c(Cl)cc(/C=C/C(=O)Nc3ccccc3N)cc2Cl)c(Cl)c1 has a half-life at up to 50 µM [1] of 0.135 h and an IC50 (Histone deacetylase 1 [2]) of 5000 nM.
In the case of COc1ccc(/N=N/c2ccc(C(=O)Nc3ccccc3N)cc2)cc1, the inhibition (HeLa [4]) is reported as “inactive” and the half-life at up to 50 µM [1] is reported as 20.8 h.
